This is a sample that favours compounds with a hit; in the whole collection about 9% have one here.
AP ELISA ortho: orthogonal test for alternative complement pathway inhibitors; Human serum alternative complement pathway, LPS-coated ELISA, C3 deposition; tested in compound mixtures; inhibition, % at 5 µM; actives 0.08% (n = 62,000);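 active means inhibition above 30% in each of the two pooled mixtures holding the compound, so the lower value exceeds 30%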;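 further: 0% = serum in Mg-EGTA without compound and 100% = EDTA serum blank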
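Assay system: human serum alternative complement pathway, C3 deposition on LPS-coated wells; Dosing: 5 µM per compound in ten-compound mixtures; Detection: Anti-C3 ELISA, OD 450 nm; Buffer or medium: Mg2+-EGTA GVB++ buffer containing human serum at 1:15 dilution; Timing: 1 h at 37 °C; Replication: two different pools per compound.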
M1 ag: activates the M1 muscarinic receptor; AID 626; B-score at 10 µM; CHO-M1 cells, Fluo-4 calcium fluorescence, agonist mode; hits give high values; actives 3% (n = 64,000);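 active means fluorescence rise, raw or as B-score row- and column-corrected plate score, outside the 99.7% band of its plate's samples, either direction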
M1 antag: blocks the rat M1 muscarinic receptor response to acetylcholine. B-score at 10 µM. actives 3.4% (n = 64,000). P08482. CHO-M1 cells, Fluo-4 calcium, ACh EC80 antagonist mode; hits give low values;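 active means calcium fluorescence response, raw or row-and-column corrected B-score, differing from the plate sample mean either way at a set confidence level, mostly lower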
Target sequence (P08482 whole entry, looked up): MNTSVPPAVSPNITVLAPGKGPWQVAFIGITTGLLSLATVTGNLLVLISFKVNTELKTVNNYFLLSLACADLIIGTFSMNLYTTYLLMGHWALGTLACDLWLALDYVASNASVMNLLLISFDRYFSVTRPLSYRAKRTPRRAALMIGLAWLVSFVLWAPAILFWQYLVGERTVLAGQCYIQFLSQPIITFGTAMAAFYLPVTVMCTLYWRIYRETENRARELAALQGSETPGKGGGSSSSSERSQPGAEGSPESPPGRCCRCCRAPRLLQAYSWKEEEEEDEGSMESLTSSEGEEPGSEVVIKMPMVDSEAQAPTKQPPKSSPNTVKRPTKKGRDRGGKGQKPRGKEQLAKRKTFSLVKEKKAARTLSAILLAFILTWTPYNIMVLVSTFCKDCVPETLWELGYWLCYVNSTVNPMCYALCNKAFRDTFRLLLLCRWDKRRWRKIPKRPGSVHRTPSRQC
Htt clearance: compounds clearing mutant huntingtin protein; HeLa Exon1htt(103Q)mCFP, aggregate imaging; zero = plate's median compound well; inhibition, % at 1.5 µM; actives 0.42% (n = 47,000); AID 853;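 active means inhibition of aggregate fluorescence above about 70%, also judged a hit by eye on the cell image, limit read from the data, passing the limit was not always enough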;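 further: cells exposed to compound for three days before fixation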
D1 mod: allosterically modulates the human D1 dopamine receptor; P21728; HEK293 D1, CRE-luciferase, dopamine EC30 potentiation; actives deviate in either direction; B-score at 10 µM; actives 5.9% (n = 58,000); AID 641;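 active means luminescence count or its row- and column-corrected plate score outside the 99.7% band of the plate's sample wells, on either side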
An asterisk follows results filed as active; nt = not tested or not shown.

SMILES	AP ELISA ortho	M1 ag	M1 antag	Htt clearance	D1 mod
Cc1nc(N2CCN(Cc3nc4ccccc4[nH]3)CC2)c2oc3ccccc3c2n1	11	3.6	-0.67	-13	nt
CC(C)c1nnc(N2C(=O)c3oc4ccccc4c(=O)c3C2c2ccco2)s1 (centres undefined)	nt	-0.21	-0.53	nt	-0.42
C/C(N)=C(/C#N)C(=O)CSc1nnc(Nc2c(C)cccc2C)s1	7	-1.5	-0.33	nt	0.42
COc1cc2c(cc1OC)C(c1cc3cc4c(cc3[nH]c1=O)OCO4)N(C(=O)C(C)C)CC2 (centres undefined)	nt	nt	nt	84*	nt
Cc1cc(NC(=O)CSc2nnc3c(C)cc4cc5c(cc4n23)OCO5)no1	0	-0.3	-0.5	nt	nt
Cc1ccc(O)c(/C=N/NC(=O)C2=NNC(c3ccccc3)(c3ccccc3)C2)c1	nt	nt	nt	71*	nt
CCNc1nc(NC(C)C)nc(OCCNS(=O)(=O)c2cc(C)ccc2C)n1	32*	-0.36	0.1	3	2.5
O[C@@H](CNC[C@H](O)c1ccccc1)c1ccccc1	nt	nt	nt	-12	nt
CC(=O)C1=C(O)C(=O)N(Cc2ccco2)C1c1ccc(F)cc1 (centres undefined)	4	-0.14	-0.12	nt	-2.8*
O=C(NCCc1cccs1)C12CN(Cc3ccccc3)CC1C(c1cccc([N+](=O)[O-])c1)=NO2 (centres undefined)	nt	nt	nt	-22	nt
Cc1ccc(C2/C(=C(\O)c3c(C)nc4ccccn34)C(=O)C(=O)N2CCCN2CCOCC2)o1 (centres undefined)	-9	-0.37	0.28	nt	0.024
CCCCCCn1c(SCC(C)C)nc2c1c(=O)[nH]c(=O)n2C	9	-0.41	0.85	15	27*
CCCCS(=O)(=O)/C=C\C=C/S(=O)(=O)CCCC	12	0.26	0.46	54	-2.4*
O=C(CCCCn1c(=O)c2ccccc2n(Cc2ccc(F)cc2Cl)c1=O)NCc1ccco1	8	-0.65	0.43	nt	14*
CC1Cc2nc(SCC(=O)OCc3ccccc3)n(C)c(=O)c2S1 (centres undefined)	10	-0.35	-0.13	nt	-0.07
CC(=O)c1cc(C#N)c(SCc2ccccc2C#N)nc1C	nt	nt	nt	13	nt
Cc1nc(NC2=NCN(Cc3cccnc3)CN2)nc2ccccc12	13	0.78	-11*	nt	nt
CC(C)Cn1cnc2c(c1=O)c1nc3ccccc3nc1n2Cc1ccc2c(c1)OCO2	nt	0.051	0.88	nt	nt
c1ccc2[nH]c(CSc3ncnc4c3oc3ccccc34)nc2c1	6	2.1	-0.74	75*	-0.16
CCC1Sc2ccccc2N(CC(=O)NCc2ccc3c(c2)OCO3)C1=O (centres undefined)	-2	3.6	-1.2	nt	-2.6*
O=C1CS/C(=C/C(=O)c2ccccc2)N1	29	0.0072	-0.16	nt	0.39
CN1C(=O)CC(C(=O)O)SC1=Nc1cccc(C(F)(F)F)c1 (centres undefined)	11	0.18	0.52	-20	0.15
Cc1c(NC(=O)c2ccccc2)c(=O)n(-c2ccccc2)n1C	nt	nt	nt	78*	nt
CC(C)Cn1c(CN2CCN(c3ccccc3F)CC2)nc2c1c(=O)[nH]c(=O)n2C	-9	0.31	-0.11	8	2.2
CCOC(=O)c1c(-c2ccccc2)csc1NC(=O)CSc1nnnn1C	16	3.2*	-0.62	48	0.38
SMILES	AP ELISA ortho	M1 ag	M1 antag	Htt clearance	D1 mod
Oc1[nH]c2ccccc2c1C1=NCCCC1	8	-0.0055	-0.19	23	0.0021
CC1(C)Cc2nc(N)c(C(=O)NCCO)cc2CO1	nt	0.94	6.6*	nt	nt
COC1=CC(=O)OC12CCCCC2	16	-0.33	-1.2	70*	-0.72
O=C(Nc1ccc2c(c1)OCO2)N1CCN(S(=O)(=O)c2ccc(Cl)cc2)CC1	6	0.95	-0.15	77*	0.078
Cc1ccc(Cl)c(OCC(=O)Nc2ccc3c(c2)OCCO3)c1	-3	4.3*	-0.31	-3	-0.78
COc1ccccc1NC(=O)C(C)NS(=O)(=O)c1ccc(Cl)cc1 (centres undefined)	5	0.46	1.6	nt	0.56
CC(C)COc1ccc(-c2nnc(-c3ccco3)o2)cc1	5	nt	nt	nt	-5.5*
CCOC(=O)C1=C(C)NC(=O)C(C#N)C1c1ccco1 (centres undefined)	7	0.25	-0.51	-5	-0.21
CCCC(=O)Nc1ccc(N2CCN(C(=O)c3cccs3)CC2)cc1	nt	2.2	0.35	nt	0.19
COc1ccc2nc(NCCCNC(=O)c3cc(OC)c(OC)c(OC)c3)c(C#N)cc2c1	3	15*	-0.79	-12	0.094
[O-]/[N+](=C\c1ccncc1)c1ccc(Br)cc1	2	-1.8	-0.38	nt	-0.83
COC(=O)Cc1cc(=O)[nH]c(/N=C(\N)Nc2ccc(C)cc2C)n1	3	1.5	0.096	-13	-5.2*
COc1ccc(N2C(=O)CCC(C(C)=O)=C2C)cc1	7	-0.72	-0.19	nt	0.42
Cc1c(NC(=O)c2nn(C)c(=O)c3ccccc23)c(=O)n(-c2ccccc2)n1C	-6	-0.048	0.0038	nt	-0.62
O=C(CCSc1ccc(Cl)cc1)c1cccs1	nt	nt	nt	30	nt
Cc1cccc(NC(=O)c2cnc3ccccn3c2=O)c1	27	0.61	-0.45	nt	-4.3*
O=c1c2ccccc2nc(SCc2nc(-c3ccccc3)no2)n1-c1ccc(F)cc1	12	-1.8	-0.42	nt	-0.39
O=C(CSc1ncccn1)Nc1ccccc1	10	1.2	1.9*	nt	nt
O=C(CSc1ncnc2c1oc1ccccc12)Nc1ccc2c(c1)OCCO2	nt	-0.34	0.37	73*	0.81
O=C(NC1=NCCS1)C1COc2ccccc2O1 (centres undefined)	-7	-0.6	-0.7	nt	-5.4*
Cc1ccccc1NC(=O)c1ccc(F)c(S(=O)(=O)N2CCN(c3ccccn3)CC2)c1	22	-1.6	0.041	nt	-2.2*
CCOC(=O)N1CCN(C(=O)Cn2cc3c(n2)CCCC3)CC1	17	-3.2*	0.11	nt	-0.54
COc1cc2nc3c4ccccc4n(CC#N)c3nc2cc1OC	14	-0.4	0.81	-8	2.1
COc1cccc(-c2nn(C)c3sc(C(=O)NCc4ccco4)cc23)c1	19	0.034	-1.1	nt	0.7
CC(OC(=O)CCCN1C(=O)c2ccccc2C1=O)C(=O)Nc1ncc(Cl)cc1Cl (centres undefined)	-36	-0.3	-0.068	nt	0.082
SMILES	AP ELISA ortho	M1 ag	M1 antag	Htt clearance	D1 mod
CC(=O)OC1C(OC(C)=O)N(C(C)=O)C(=O)N1C(C)=O (centres undefined)	23	1.7	1.9*	26	-0.62
O=C(Nc1nsc(-c2ccccc2)n1)c1cccs1	7	0.069	1.3	33	-4.4*
Cc1sc(NC(=O)c2ccco2)nc1-c1ccc2c(c1)CC(C)N2C(=O)C1CC1 (centres undefined)	8	14*	-3.6*	nt	-3.6*
N#CCCS(=O)(=O)c1nnnn1-c1ccccc1	11	0.31	0.51	nt	0.29
Cc1n[nH]c(C)c1S(=O)(=O)Nc1ccc2c(c1)OCCO2	15	0.34	2.3*	5	-4.2*
COc1ccc(C(=O)N2CCN(C3CCC(c4ccccc4)CC3)CC2)cc1OC (centres undefined)	4	-0.47	-0.097	-11	-5.1*
C=CCn1c2ccccc2c2nnc(SCC(=O)OCN3C(=O)c4ccccc4C3=O)nc21	nt	nt	nt	-24	nt
CCOc1ccc(OCC)c(NC(=O)CN2CCN(c3cccc(C)c3C)CC2)c1	7	0.063	-0.57	nt	nt
COC(=O)C1=C(C)N=c2s/c(=C/c3ccoc3)c(=O)n2C1c1ccccc1 (centres undefined)	16	0.16	-0.12	15	-3.6*

Source: PubChem
